Most compounds without a hit are left out; they make up all but 2.4% or so of the library.
aDG glyco up = alpha-DG glycosylation activation | Pro5-aDG cells, alpha-DG glycosylation AlphaScreen (IIH6); 0% Pro5, 100% B10-LARGE cell signal | activation, % at 10 µM | 360,000 compounds, 0.22% hits | AID 624168;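 active = activation of at least 8% versus controls, or a plate z-score of at least 8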;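 also: Pro5 are CHO cells carrying HIG-tagged alpha-DG that lacks glycosylation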
697 NFkB inh = inhibitors of the PMA/ionomycin-induced NF-kB reporter in 697 B cells; 697 B-cell NF-kB luciferase reporter, 16 h; AID 435022; inhibition, % at 4 µM; 330,000 compounds, 0.33% hits; in the data active = inhibition above about 35%
Jurkat NFkB inh = inhibitors of the PMA/ionomycin-induced NF-kB reporter in Jurkat cells; PMA/ionomycin-induced NF-kB luciferase reporter, luminescence; inhibition, % at 4 µM; 330,000 compounds, 0.53% hits; AID 435003; in the data active = inhibition above about 50%
MPTP inh = permeability transition pore inhibition | isolated mouse mitochondria, Ca2+ swelling absorbance, 30 min | inhibition, % at 10 µM | 360,000 compounds, 1.4% hits | AID 602449;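 active = inhibition of 50% or more, scaled per plate between neutral and stimulator controls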;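 also: 0% = DMSO wells given calcium and 100% = 1 mM EGTA wells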
NR2E3 ag-1 = activates human photoreceptor nuclear receptor NR2E3. Q9Y5X4. GST-NR2E3/biotin-RetCOR TR-FRET, 1536-well. inhibition of corepressor binding, % at 4.78 µM. 320,000 compounds, 0.12% hits. AID 2300;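 active = percent inhibition above the cutoff of mean plus 3 SD of all tested compounds, set per screening campaign, cut at about 20% in these data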;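 also: 0% = DMSO wells and 100% = biotin wells as full block of FRET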
Target sequence (Q9Y5X4 whole entry, looked up): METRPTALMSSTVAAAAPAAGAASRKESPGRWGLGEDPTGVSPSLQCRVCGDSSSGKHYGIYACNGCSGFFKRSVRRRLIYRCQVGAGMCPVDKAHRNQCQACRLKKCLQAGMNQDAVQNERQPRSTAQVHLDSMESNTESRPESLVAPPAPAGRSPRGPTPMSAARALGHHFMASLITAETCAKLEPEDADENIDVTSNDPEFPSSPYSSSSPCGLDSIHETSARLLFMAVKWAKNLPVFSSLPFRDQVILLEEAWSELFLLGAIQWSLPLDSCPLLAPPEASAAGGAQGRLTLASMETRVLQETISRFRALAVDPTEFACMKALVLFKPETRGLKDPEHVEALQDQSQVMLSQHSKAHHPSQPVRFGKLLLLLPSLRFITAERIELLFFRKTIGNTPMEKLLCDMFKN
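Test system – NR2E3–RetCOR corepressor complex · Quantity – NR2E3 fusion 1.35 nM · Buffer or medium – Tris pH 7.5 · Incubation – Compound–protein incubation for 5 h at 4 °C · Technique – TR-FRET, Eu(K)-anti-GST donor, streptavidin-D2 acceptor, ex 340, em 617/671 nm · Evaluation – percent inhibition of 671/617 nm emission ratio versus biotin and DMSO controls · Plate – 1536-well format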
NR2E3 ag-2 = human photoreceptor-specific nuclear receptor agonism. Q9Y5X4. CHO-S Gal4-NCOR/VP16-NR2E3 two-hybrid, luciferase. inhibition of corepressor binding, % at 3.98 µM. 360,000 compounds, 0.35% hits;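 active = inhibition above the mean of all tested compounds plus 3 SD, cut at about 70% in these data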;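 also: 0% = DMSO with NR2E3 transfected cells and 100% = cells lacking NR2E3 construct; higher means lower luciferase signal from less NR2E3 corepressor binding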
697 NFkB conf = lowers PMA/ionomycin-induced NF-kB signal in 697 B cells. shares compounds with 697 NFkB inh. 697 B-cell NF-kB luciferase, 16 h. inhibition, % at 4 µM. 2,000 compounds, 35% hits. AID 449746; in the data active = inhibition mostly above about 28%, no sharp cut-off; inactive = mostly below about 22%
* marks the source's active call; other numbers are inactive results; i = inactive; . = not tested or not shown; ! = not active in a repeat.

SMILES	aDG glyco up	697 NFkB inh	Jurkat NFkB inh	MPTP inh	NR2E3 ag-1	NR2E3 ag-2	697 NFkB conf
CCOc1ccc(-n2c(-c3ccc(Br)cc3)c[n+]3c2CCCCC3)cc1	-0.3	-1.2	29.9	-4.2	3.1	-4.3	.
COC(=O)NC(NC(=S)Nc1cccc(C)c1)C(Cl)(Cl)Cl (stereo not given)	0.0	-0.5	21.0	0.7	3.4	-6.2	.
O=C(c1cc2nc(-c3ccccc3)cc(-c3ccccc3)n2n1)N1CCN(C(=O)c2ccco2)CC1	-0.3	41.6*	17.5	-4.3	3.3	6.2	36.5*
O=C(c1cccc(S(=O)(=O)N2CCOCC2)c1)N1CCCCCC1	-0.1	-7.5	-1.5	-1.5	3.3	-9.1	.
CCc1ccc2[nH]c3nc(N/N=C/c4cccc(O)c4)nnc3c2c1	-0.1	60.5*	22.1	1.4	0.7	-2.0	76.4*
CNC(=S)N/N=C/c1cc(C)n(-c2ccc(Cl)c(Cl)c2)c1C	1.8	-23.5	-10.5	1.2	0.4	0.7	.
COc1cccc(C(=O)c2ccccc2C(=O)O)c1	-0.3	.	.	0.2	.	0.5	.
COc1ccc(/C=C/c2c(-c3ccc(OC)cc3)oc3ccc(-c4ccc(OC)cc4)cc23)cc1	-0.6	14.8	-3.3	-2.0	1.4	-15.0	.
O=C(Nc1cccc(C(F)(F)F)c1)c1cccnc1NCCO	0.0	3.5	-6.7	0.9	2.9	2.5	.
COc1cc(CN2CCN(Cc3ccc(C)cc3)C(CCO)C2)cc(OC)c1O (stereo not given)	-0.1	7.4	-4.6	-3.2	2.3	-12.2	.
CC(C)(C)c1ccc(C(=O)NCCN2CCOCC2)cc1	0.1	-11.0	-1.2	1.9	-2.8	-38.5	.
CCOc1ccc(NC(=O)CN(C)C(=O)c2ccc(N3CCCCCC3)c([N+](=O)[O-])c2)cc1OCC	-0.1	41.9*	-13.6	-0.6	0.3	-2.8	3.3
Cc1cccc(/C=N/NC(=O)c2ccc3c(c2)OCCO3)c1O	0.8	-352.1	-112.2	1.3	-1.0	-256.3	-464.7
CCCCn1c2c(c(=N)c3ccccc31)CCC2	-0.1	44.3*	48.5	2.8	1.6	-20.9	46.4*
COc1ccc(/C=C2\SC(=S)N(CCC(=O)Nc3cccc(O)c3)C2=O)cc1OC	0.1	37.1*	-9.5	-1.3	-2.1	-21.6	9.9
O=C(/C=C/c1ccccc1)NC1CCSC1=O (stereo not given)	-0.2	-58.7	-45.5	-1.7	-0.8	-22.7	.
COc1ccc(S(=O)(=O)CCc2nnc(NC(=O)c3ccc(F)cc3)s2)cc1	-0.1	12.4	4.9	4.2	1.4	-3.7	.
CC(=O)Nc1nc(C)c(Oc2cccc(C(F)(F)F)c2)c(=O)[nH]1	-0.2	1.9	10.0	-0.3	-0.4	5.8	.
CCOc1ccc(/C=C2\SC(=S)N(CCC(=O)Nc3cccc(C(=O)O)c3)C2=O)cc1	-0.2	68.3*	28.6	0.9	-2.4	9.6	67.9*
Cc1ccc(-c2cn(-c3ccccc3)c3[n+]2CCCS3)cc1	1.2	56.4*!	39.8	44.2	1.4	3.2	35.5*
COc1ccc(/C=C\C(=O)O[C@@H]2C(O)C(O[C@@H]3OC(C)[C@H](O[C@@H]4OCC(O[C@H]5O[C@H](CO)[C@@H](O)C(O)C5O)C(O)C4O)C(O)C3O)[C@H](OC(=O)[C@]34CCC(C)(C)C[C@@H]3C3=CCC5[C@@]6(C)CC(O)C(O[C@@H]7OC(CO)C(O)[C@H](O)[C@H]7O)[C@@](C)(C(=O)O)C6CC[C@@]5(C)[C@]3(CO)CC4)O[C@H]2C)cc1 (stereo not given in full)	0.6	49.2*	28.7	-0.3	.	96.5*	43.7*
Cn1c(-c2ccccc2)cc(=O)c2ccccc21	-0.1	-0.1	-0.4	0.9	2.3	-7.3	.
Cc1cc(C)c(-c2csc(NC(=O)c3n[nH]c(=O)c4ccccc34)n2)c(C)c1	2.3	-333.0	-13.7	8.9	-0.3	-3.6	-227.4
Clc1ccc(-c2nnc(-c3ccccc3)o2)cn1	0.0	.	.	0.8	.	-44.5	.
CN1C(=O)c2cccc3c(S(=O)(=O)Nc4ccccc4F)ccc1c23	0.0	37.2*	4.3	0.1	-1.8	-27.4	34.2*
SMILES	aDG glyco up	697 NFkB inh	Jurkat NFkB inh	MPTP inh	NR2E3 ag-1	NR2E3 ag-2	697 NFkB conf
COc1cc(N2Cc3ccccc3C2)ccc1C=O	0.0	-250.1	-40.5	1.0	2.0	-78.0	-209.2
CCC(C)NC(=O)c1ccc(-n2c(=S)[nH]c3ccccc3c2=O)cc1 (stereo not given)	-0.1	40.6*	14.3	2.1	3.4	-26.1	0.6
O=C(O)CN1C(=O)c2ccc(Oc3ccc([N+](=O)[O-])cc3)cc2C1=O	-0.1	-10.1	-16.5	-0.9	4.2	-11.8	.
Cc1nc2cc(-c3ccc(Cl)cc3)nn2c(C)c1CCC(=O)NCc1ccco1	-0.1	43.4*	16.6	0.2	4.4	-18.2	31.3*
NC(=O)CCC(C(=O)O)N1C(=O)c2ccc(O)cc2C1=O (stereo not given)	0.1	7.7	-9.2	-0.6	3.5	-15.0	.
COc1ccc2nc(NC(=O)c3cccs3)sc2c1	-0.1	-352.1	-124.3	0.6	0.0	-91.2	-341.5
CCOc1ccc(S(=O)(=O)NCc2ccncc2)cc1NC(=O)c1ccccc1	1.4	45.5*	46.5	13.1	-5.0	4.3	84.4*
COc1ccccc1NC(=O)c1[nH]c(C)c(C(C)=O)c1C	0.3	9.3	-1.8	-1.7	1.6	7.3	.
CC(C)c1ccc(/C=C2\SC(=S)N(CCC(=O)N3CCCCC3CCO)C2=O)cc1 (stereo not given)	0.3	69.5*	5.8	-0.1	-0.2	14.8	70.8*
O=C(Oc1cccc(/C=N/Nc2nc(N3CCOCC3)nc(N3CCOCC3)n2)c1)c1ccco1	0.0	44.3*	-6.4	0.8	-0.9	-4.2	24.6*
O=C(CC1c2ccccc2C=C(c2ccsc2)N1c1ccc(-c2cccnc2)cc1)C1CC1 (stereo not given)	0.5	.	.	0.6	.	-38.7	.
NC(N)=N/N=C/c1cccc([N+](=O)[O-])c1O	0.7	-19.1	4.3	-0.3	0.1	10.6	.
O=C(c1ccc(N2CCCC2)c([N+](=O)[O-])c1)N1CCc2ccccc2C1	0.1	36.5*	2.5	-0.5	-3.8	-43.1	15.7
CCOC(=O)Cc1csc(NC(=S)NC(=O)c2ccc(C)cc2)n1	-0.1	69.8*	-5.1	1.9	0.5	-3.9	88.9*
Cn1c(=O)[nH]c(=O)c2c1nc(N/N=C/c1ccncc1)n2Cc1ccc(Cl)cc1	0.5	37.7*	-1.5	1.5	2.8	-17.8	17.6

Compound activity from PubChem BioAssay.
